Data on 14 compounds can be found in ChEMBL document CHEMBL4251636, “Design, synthesis and biological evaluations of novel pyridone-thiazole hybrid molecules as antitumor agents” (Eur J Med Chem, 2018).

Assay [1] has as its system HCT-116. The assay can be described thus: Antiproliferative activity against human HCT116 cells after 72 hrs by MTT assay. As to conditions: HCT-116, 72 h. It is filed as functional, cell-based. In outline: (§1)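 Cells grown to log phase in RPMI 1640 with 10% FBS, seeded at 2×10^4 cells/mL and incubated 24 h at 37 °C, 5% CO2. Compounds added, then 72 h at 37 °C. MTT (5 mg/mL stock) for 4 h, formazan dissolved in DMSO, absorbance read at 570 nm. Triplicate wells per concentration, three independent experiments. IC50 is the concentration giving 50% growth inhibition versus untreated control, reported as mean ± S.E.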

The next assay concerns Huh-7. The assay can be described thus: Antiproliferative activity against human HuH7 cells after 72 hrs by MTT assay. It is filed as functional, cell-based. The conditions noted are these: Huh-7, 72 h. The essentials:
as §1
In general terms: Formazan colour is commonly taken as a measure of viable cells.

In assay [2] the test system is MGC-803. As to the kind of experiment: Antiproliferative activity against human MGC803 cells after 72 hrs by MTT assay. The conditions noted are these: MGC-803, 72 h. It is filed as functional, cell-based. The essentials: as §1
Assay [3] concerns MGC-803. The assay can be described thus: Potency index, ratio of 5-Fluorouracil IC50 to compound IC50 for antiproliferative activity against human MGC803 cells. Format: functional.
Assay [4] relates to HCT-116. The assay can be described thus: Potency index, ratio of 5-Fluorouracil IC50 to compound IC50 for antiproliferative activity against human HCT116 cells. Format: functional.

A value given as a limit tells only on which side of the number the result lay.

Broadly, the IC50 is the midpoint of a concentration-inhibition curve. Read a high IC50 as lower potency. As for `O=c1[nH]cc(F)c(=O)[nH]1` [FLUOROURACIL], the half-maximal inhibitory concentration (IC50) turned out to be 11.3 µM in the assay on HCT-116 [1], 5.63 µM with Huh-7 and 25.5 µM in the assay with MGC-803 [2].

For `CC(=O)c1sc(N/N=C2/C=C(Nc3ccccc3)C(Nc3ccccc3)=NC2=O)nc1C`, the results for the IC50 in the assay on HCT-116 [1], in the assay on Huh-7 and with MGC-803 [2] were 25.3 µM, 19.1 µM and 13.5 µM, respectively.

Regarding `COc1cccc(NC2=C/C(=N/Nc3nc(C)c(C(C)=O)s3)C(=O)N=C2Nc2cccc(OC)c2)c1`, the IC50 in the assay with HCT-116 [1], in the assay with Huh-7 and with MGC-803 [2] was greater than 128 µM each time.

With `CC(=O)c1sc(N/N=C2/C=C(Nc3cccc(C)c3)C(Nc3cccc(C)c3)=NC2=O)nc1C`, the IC50 in the assay on HCT-116 [1], in the assay on Huh-7 and with MGC-803 [2] was greater than 128 µM throughout.

In the case of `CC(=O)c1sc(N/N=C2/C=C(Nc3cccc(F)c3)C(Nc3cccc(F)c3)=NC2=O)nc1C`, the results for the IC50 in the assay on HCT-116 [1], in the assay on Huh-7 and in the assay on MGC-803 [2] were 22.8 µM, 58.8 µM and 21.4 µM, respectively.

With `COc1ccc(NC2=C/C(=N/Nc3nc(C)c(C(C)=O)s3)C(=O)N=C2Nc2ccc(OC)cc2)cc1`, the half-maximal inhibitory concentration (IC50) with HCT-116 [1] was greater than 128 µM; with Huh-7, greater than 128 µM; with MGC-803 [2] it was 82.6 µM.

Regarding `CC(=O)c1sc(N/N=C2/C=C(Nc3ccc(Cl)cc3)C(Nc3ccc(Cl)cc3)=NC2=O)nc1C`, the results for the half-inhibitory concentration (IC50) in the assay on HCT-116 [1], with Huh-7 and in the assay with MGC-803 [2] were 8.28 µM, greater than 128 µM and 8.56 µM, respectively.

For the compound `CC(=O)c1sc(N/N=C2/C=C(Nc3ccccc3Cl)C(Nc3ccccc3Cl)=NC2=O)nc1C`, the values for the IC50 in the assay with HCT-116 [1], in the assay with Huh-7 and in the assay on MGC-803 [2] were 8.17 µM, 21.5 µM and 3.15 µM, respectively. The “Ratio IC50” value in the assay on MGC-803 [3] came to 8.1; in the assay with HCT-116 [4], 1.4.

Consider `CC(=O)c1sc(N/N=C2/C=C(Nc3ccccc3C)C(Nc3ccccc3C)=NC2=O)nc1C`, for which the IC50 in the assay with HCT-116 [1] was greater than 128 µM; in the assay with Huh-7, greater than 128 µM; in the assay with MGC-803 [2] it was 45 µM.

`CC(=O)c1sc(N/N=C2/C=C(Nc3cccc(Br)c3)C(Nc3cccc(Br)c3)=NC2=O)nc1C`: the concentration for half-maximal inhibition (IC50) in the assay with HCT-116 [1] is 22.2 µM; in the assay with Huh-7 it was greater than 128 µM; with MGC-803 [2], 21.6 µM.

`CC(=O)c1sc(N/N=C2/C=C(Nc3cccc(Cl)c3)C(Nc3cccc(Cl)c3)=NC2=O)nc1C`: the results for the IC50 with HCT-116 [1], in the assay on Huh-7 and in the assay on MGC-803 [2] were 10.6 µM, greater than 128 µM and 5.18 µM, respectively.

Consider `COc1ccccc1NC1=C/C(=N/Nc2nc(C)c(C(C)=O)s2)C(=O)N=C1Nc1ccccc1OC`, for which the figures for the IC50 in the assay with HCT-116 [1], in the assay with Huh-7 and in the assay with MGC-803 [2] were 85.4 µM, 20.6 µM and 51.1 µM, respectively.

`CC(=O)c1sc(N/N=C2/C=C(Nc3ccc(Br)cc3)C(Nc3ccc(Br)cc3)=NC2=O)nc1C`: the figures for the IC50 in the assay on HCT-116 [1], in the assay with Huh-7 and in the assay on MGC-803 [2] were 13.2 µM, 17.9 µM and 9.12 µM, respectively.

Take `CC(=O)c1sc(N/N=C2/C=C(Nc3ccc(C)cc3)C(Nc3ccc(C)cc3)=NC2=O)nc1C`: the IC50 with HCT-116 [1] was determined as 52.7 µM; in the assay with Huh-7 it was 72 µM; with MGC-803 [2], 75.5 µM.
